Key:
[1] = HPLC stability determination of final drug product; assay type: physicochemical; settings: ambient temperature, shielded container
Outline: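 Final product was formulated at 44–463 MBq/mL in USP ethanol (1 mL)/0.5 mg ascorbic acid in 0.9 % sodium chloride, sterile filtered and sealed in a glass vial. It was held at ambient temperature in a shielded container and checked by HPLC after end-of-synthesis. Release QC covered HPLC radiochemical purity (≥90 %), pH 4.5–7.5, endotoxin, GC residual solvents, sterility and filter integrity.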

[2] = organ radiation dose estimates, both OLINDA software versions; assay type: in vivo, human
Outline: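 Per-participant organ doses from OLINDA 1.1 (ICRP-60) and 2.0 (ICRP-103) were pooled by sex as mean ± SD (n = 4 per sex), in mGy/MBq; effective dose in mSv/MBq. Males and females were compared at p < 0.05. Kidney dose per MBq was related to injected activity and benchmarked against FDA 21CFR361 single-study limits (30 mSv whole body; 50 mGy other organs).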

[3] = range of sex means from both software versions

expiration time after end-of-synthesis (EOS) [1]: 4 h
kidney dose per injected activity used for the limit ([2]; 0.237 mGy/MBq × 211 MBq = 50 mGy): 0.237 mGy/MBq
renal estimated radiation dose ([2]; Males 1–2 and Female 2, 289–355 MBq given): > 50 mSv
ratio of estimated kidney dose to radioactivity given ([2]; Males 1–2 and Female 4): > 0.21 mGy/MBq
critical organ ([2]; highest mean absorbed dose, primary route of elimination): kidneys
estimated absorbed doses, remaining organs and tissues and Effective dose ([2]; organs other than kidneys, liver, small intestine): < 0.035 mGy/MBq
kidneys mean absorbed estimated radiation dose [2, 3]: 0.142 to 0.214 mGy/MBq
liver mean absorbed dose [2, 3]: 0.0392 to 0.0449 mGy/MBq
Structure (SMILES): COC(=O)[C@@H](N)CC(=O)Nc1ccc2c(c1)Cc1cc([18F])ccc1-2 [[^18F]RP-115, methyl N^4-(7-[^18F]fluoro-9H-fluoren-2-yl)asparaginate]

From publication PMC13170702 (Nuclear medicine and biology, 2025)
